Laboratory results taken from ChEMBL document CHEMBL1137600, “From docking false-positive to active anti-HIV agent” (J Med Chem, 2007).
Calls of active or inactive are those of the source. The rule behind the calls is not given here.

Assays:
[1] = test system: Human immunodeficiency virus 1; assay: Antiviral activity against HIV1 3B in human MT2 cells by MTT assay; format: functional, organism-based; details: for EC50: Human immunodeficiency virus 1, 3B
Procedure, shortened: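 HIV-1 IIIB infection of human MT-2 T-cells; MTT colorimetric read-out of cell protection. Antiviral curves were run in triplicate at each concentration.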

MT2 = assay: Cytotoxicity against human MT2 cells by MTT assay; format: functional
Procedure, shortened: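 Human MT-2 cells, MTT colorimetric read-out. CC50 is the concentration giving 50% inhibition of MT-2 cell growth.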

Row | SMILES | EC50 [1] [µM] | CC50 (MT2) [µM] | Activity [1]
1 | Cc1cn([C@H]2C=C[C@@H](CO)O2)c(=O)[nH]c1=O [STAVUDINE] | 1.6 | > 100 | –
2 | Clc1ccc(Nc2nnc(Cc3c(Cl)cccc3Cl)o2)cc1Cl | 0.31 | > 100 | –
3 | Clc1ccc(Cc2nnc(Nc3ccc(Cl)cc3)o2)cc1 | – | > 100 | inactive
4 | Cc1ccnc2c1NC(=O)c1cccnc1N2C1CC1 [NEVIRAPINE] | – | > 10 | –
5 | COc1ccc(Cc2nnc(Nc3ccc(C)cc3)o2)cc1OC | – | 61 | inactive
6 | Clc1ccc(Nc2nnc(Cc3cccc(Cl)c3)o2)cc1 | > 10 | 32 | –
7 | O=C1Nc2ccc(Cl)cc2C(C#CC2CC2)(C(F)(F)F)O1 (single isomer, unassigned) [EFAVIRENZ] | – | 3 | –
8 | Cc1cc(C)cc(Cc2nnc(Nc3ccc(Cl)cc3)o2)c1 | – | > 100 | inactive
9 | COc1cc(Nc2nnc(Cc3c(Cl)cccc3Cl)o2)c(Cl)cc1Cl | – | 9 | inactive
10 | FC(F)(F)c1cc(Nc2nnc(Cc3c(Cl)cccc3Cl)o2)ccc1Cl | – | 9 | inactive
11 | c1ccc(Cc2nnc(Nc3ccccc3)o2)cc1 | – | > 100 | inactive
12 | Cc1cc(Nc2nnc(Cc3c(Cl)cccc3Cl)o2)ccc1Cl | 1.3 | > 100 | –
13 | Clc1ccc(Nc2nnc(Cc3c(Cl)cccc3Cl)o2)cc1 | 0.82 | 20 | –
14 | Clc1ccc(Nc2nnc(Cc3ccccc3)o2)cc1 | – | 31 | inactive
